In the library only some 3.1% were active in any assay of this set; here they are far more common.
KCNK3 block = human KCNK3 channel inhibition, primary screen; O14649; CHO-KCNK3 thallium flux, FluxOR fluorescence; stronger effect = lower value; B-score at 10 µM; 340,000 compounds, 0.84% hits; AID 602410;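 active = B-score under library mean minus 4 SD, starting fluorescence ratio at most library mean plus 5 SD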;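 also: more negative B-score means stronger inhibition of thallium flux through KCNK3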
KCNK9 block = human KCNK9 channel inhibition; Q9NPC2; HEK293 KCNK9, FluxOR thallium flux fluorescence; stronger effect = lower value; B-score at 10 µM; 310,000 compounds, 1.2% hits; AID 488922;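 active = ratio B-score over 3 SD below the library mean, with starting fluorescence within 5 SD of its mean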;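 also: negative B-score means less thallium flux so channel inhibition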
KCNQ1 pot = potentiators or activators of human KCNQ1 potassium channel; B-score at 10 µM; 310,000 compounds, 0.35% hits; CHO-K1 KCNQ1, thallium flux FluxOR fluorescence; stronger effect = higher value; AID 2648; P51787;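 active = fluorescence ratio B-score, a plate-corrected score, at least three library SD, with initial intensity B-score within 5 SD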
Target sequence (P51787 whole entry, looked up): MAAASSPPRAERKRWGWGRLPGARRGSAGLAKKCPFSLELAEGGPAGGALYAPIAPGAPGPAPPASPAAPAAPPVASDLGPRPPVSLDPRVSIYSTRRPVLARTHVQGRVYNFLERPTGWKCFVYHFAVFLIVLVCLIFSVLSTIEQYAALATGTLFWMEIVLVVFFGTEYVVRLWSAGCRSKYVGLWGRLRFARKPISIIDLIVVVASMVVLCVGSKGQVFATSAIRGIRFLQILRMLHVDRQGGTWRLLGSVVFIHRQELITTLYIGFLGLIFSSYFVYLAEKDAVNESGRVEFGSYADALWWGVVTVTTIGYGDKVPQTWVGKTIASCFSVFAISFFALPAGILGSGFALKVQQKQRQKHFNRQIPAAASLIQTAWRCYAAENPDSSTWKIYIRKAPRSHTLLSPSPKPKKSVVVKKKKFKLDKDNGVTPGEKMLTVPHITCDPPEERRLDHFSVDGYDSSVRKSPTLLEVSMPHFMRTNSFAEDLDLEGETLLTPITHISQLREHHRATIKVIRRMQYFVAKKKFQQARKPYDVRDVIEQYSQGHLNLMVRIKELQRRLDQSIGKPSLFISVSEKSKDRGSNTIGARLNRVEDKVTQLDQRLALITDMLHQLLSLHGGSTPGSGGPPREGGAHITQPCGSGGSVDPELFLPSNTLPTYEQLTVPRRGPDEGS
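System: Stable KCNQ1 CHO-K1 line | Incubation: 90 min dye loading and 20 min compound exposure, both at room temperature | Measure: Ratio B score | Medium: Assay buffer for compound exposure, DMSO matched across wells | Compound dosing: Single-concentration screen | Probe or stimulus: K+/Tl+ depolarizing stimulus | Measured by: Kinetic FluxOR fluorescence, 10 s baseline plus 110 s post-stimulus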
hERG rescue = shields human hERG channel from block by proarrhythmic agents; Q12809; CHO-hERG, FluxOR thallium flux, dofetilide IC70 present; activation (rescue from dofetilide block), less the hit threshold, % at 10 µM; 310,000 compounds, 0.51% hits; AID 1511;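 active = activation above the mean of controls blocked by dofetilide plus 5 SD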;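 also: thallium influx through hERG after potassium depolarization seen as dye fluorescence rise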
KCNQ1 inh = human KCNQ1 channel inhibition; CHO-K1 KCNQ1, FluxOR thallium flux fluorescence; stronger effect = higher value; B-score at 10 µM; 310,000 compounds, 1.3% hits; AID 2642;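 active = compounds whose thallium flux B-score, printed positive for inhibition, exceeds three library SD while starting fluorescence stays within three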;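 also: channel opened by potassium depolarization with thallium stimulus after 20 min compound exposure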
Numbers stand for hits; 0 = inactive; - = no result given.

SMILES	KCNK3 block	KCNK9 block	KCNQ1 pot	hERG rescue	KCNQ1 inh
O=C(CCC(=O)Nc1ccccc1Cl)NN=C1CCCC1	0	0	0	0	0
CCOC(=O)c1c(NC(=O)CSc2nnc(Cc3ccccc3)o2)sc(C(C)=O)c1C	0	0	0	0	0
Cc1ccc(C)c(SCc2noc(C(=O)NC(C)C)c2C(=O)O)c1	0	0	9	0	0
Cc1ccc(S(=O)(=O)NCc2ccccc2)cc1C(=O)NC1CCC(C)CC1 (stereo not drawn)	0	0	0	0	0
CC(C)CC(=O)NC(NC(=S)Nc1sc2c(c1C#N)CCCC2)C(Cl)(Cl)Cl (stereo not drawn)	0	-7.4	0	0	0
CCC(C)Sc1cccc(-c2nc3ccc(C)cn3c2NCc2ccccc2)c1 (stereo not drawn)	0	0	0	0	7
COc1cccc(CN(C)C(=O)[C@@H](NC(=O)c2ccc(C)cc2)C(C)C)c1	0	0	0	0	0
O=C(NC(=S)Nc1ccccc1)c1cncc(C#Cc2ccccc2)c1	0	0	0	5.8	0
Cc1cc(C)cc(OCC(=O)NNC(=O)c2cc3ccccc3o2)c1	0	0	8	0	0
OC(CNCc1ccccc1)(c1ccc(F)cc1)c1ccc(F)cc1	0	-7.7	0	0	0
C/C=C(/C)C(=O)O[C@@H]1c2c(ccc3ccc(=O)oc23)O[C@@H]1C(C)(C)OC(=O)/C(C)=C\C	0	-7.14	0	0	0
Cc1nc2ccccc2n1-c1ccccc1	0	0	0	0	0
COc1ccccc1S(=O)(=O)N1CCN(S(=O)(=O)c2ccccc2C#N)CC1	0	0	0	0	0
O=[N+]([O-])c1ccc(N2CCN(c3cccc(Cl)c3)CC2)nc1	0	-6.6	0	0	0
NC(=O)c1ccc(/C=N/O)[n+](Cc2ccccc2)c1	0	0	0	0	0
Cc1ccc(NC(=O)CSc2nn(-c3ccc(Cl)cc3)c(=S)s2)cc1S(=O)(=O)N(C)C	0	0	0	0	6
Cc1ccc(NC(=O)C(=O)c2ccc(C)cc2)cc1	0	0	0	0	0
COc1ccc(C(=O)C2CCCN(Cc3cccn3-c3nccs3)C2)cc1OC (stereo not drawn)	0	0	0	0	0
Cc1ccc(Nc2nc3ccc(Cl)cc3n3cnnc23)cc1F	0	0	0	0	0
CCCCn1c(NC(=O)c2ccco2)c(S(=O)(=O)c2ccc(C)cc2)c2nc3ccccc3nc21	0	0	0	0	0
COc1ccccc1C1(CC(=O)O)CCOC(C(C)C)C1 (stereo not drawn)	0	0	0	0	0
O=c1[nH]cnc2c1sc1nc(-c3ccccc3)c3c(c12)CCCC3	0	0	0	0	0
COC(=O)c1cc2c(ccn2-c2ccc(F)cc2)n1Cc1ccc(OC)cc1	0	0	0	0	0
Fc1ccc(NC(=S)Nc2ccc(F)c(Cl)c2)cc1Cl	-9.2	-6.7	0	0	13
O=C1/C(=C/c2cccc(F)c2)Oc2cc(O)ccc21	0	0	0	0	14
SMILES	KCNK3 block	KCNK9 block	KCNQ1 pot	hERG rescue	KCNQ1 inh
CC(=O)c1cccc(NC(=O)c2cccc(NC(=O)c3ccco3)c2)c1	0	0	0	0	0
CC1(C)CC2CC(C)(CN2C(=S)NC(=O)c2ccccc2Cl)C1 (stereo not drawn)	0	0	27	39	0
O=C1CCC(c2ccc(-n3ccnc3)cc2)=NN1	0	0	33	0	0
CC(=O)Oc1c(-c2ccco2)oc2ccccc2c1=O	0	0	8	0	0
COc1ccc(CC(=O)OCCc2cc3cc(OC)c(OC)cc3c(=O)o2)cc1	0	-	-	-	-
CCCN1CCC(NC(=O)Cc2cccc(C)c2)CC1	0	0	0	0	0
Cc1ccc(O)c(C(=O)CC(=O)c2cccc(F)c2)c1	0	0	27	0	0
CC1=C(C#N)C(=O)N(C2CCS(=O)(=O)C2)C(=O)/C1=C\c1ccc(C)o1 (stereo not drawn)	-	-6.9	0	0	7
COc1ccc(OC)c(NC(=S)N2CCN(C/C=C/c3ccccc3)CC2)c1	0	0	0	49	0
COc1ccc(CNc2oc(-c3cccc4ccccc34)nc2C#N)cc1	0	-7.29	0	0	0
Cc1cc(NCc2ccccn2)n2nc(C)c(-c3ccccc3)c2n1	0	0	0	0	6
Cc1onc(-c2c(Cl)cccc2Cl)c1C(N)=O	0	0	0	0	0
O=C(CCC1CCCCC1)Nc1cc(Cl)ccc1N1CCOCC1	-9.02	-	-	-	-
O=C(CN(c1cccc(C(F)(F)F)c1)S(=O)(=O)c1ccc(Cl)c([N+](=O)[O-])c1)NCc1ccccc1	0	0	0	0	0
COc1ccc(-c2nc(=S)c3ccc4ccccc4c3[nH]2)cc1	0	0	77	63	0
COc1ccc(C2/C(=C(/O)c3ccc(F)cc3)C(=O)C(=O)N2CCCN2CCOCC2)cc1OC (stereo not drawn)	0	0	0	0	0
CC(C)(Oc1ccc(Cl)cc1)C(=O)OCC(=O)N1CCN(c2ccccc2)CC1	0	0	0	0	0
CCN(c1ccccc1)S(=O)(=O)c1cccc(C(=O)N(C)CC(=O)Nc2ccc(F)c(F)c2F)c1	0	-	-	-	-
CN(CC(=O)NCc1ccccc1)CC(=O)Nc1ccc(Cl)c(C(F)(F)F)c1	-9.4	-	-	-	-
Cc1cc(C)cc(C(=O)N(Cc2ccco2)c2c(N)n(Cc3ccccc3)c(=O)[nH]c2=O)c1	0	-	-	-	-
CN1CCN(CCCNC(=O)CCC(=O)N2CCOc3ccccc32)CC1	0	0	0	0	0
COc1ccccc1CCC(=O)N1CCN(S(=O)(=O)c2cccc(F)c2)CC1	0	0	0	0	0
COc1ccc(C(=O)C(C)OC(=O)COc2ccccc2)cc1 (stereo not drawn)	0	-	-	-	-
CC(CCc1ccccc1)NC(=O)C1CCN(S(=O)(=O)c2ccc(F)cc2)CC1 (stereo not drawn)	0	0	0	0	0
COc1ccc(NC(=O)c2cn(-c3ccccc3)nc2-c2cc3ccccc3o2)cc1	0	0	0	0	7
SMILES	KCNK3 block	KCNK9 block	KCNQ1 pot	hERG rescue	KCNQ1 inh
O=C(Nc1ccccc1)N(O)c1ccc(Cl)cc1	0	0	0	0	6
COc1ccc(-c2nn(-c3ccccc3)cc2C(=O)NC(=S)Nc2cc(Cl)ccc2Cl)cc1	0	0	0	0	0
COc1cccc(-c2nc(CS(=O)(=O)CC(=O)NC3CCCC3)c(C)o2)c1	0	0	0	0	0
COC(=O)NC(=S)Nc1ccc(Oc2ccc(Cl)cc2Cl)c(Cl)c1	0	0	16	0	0
COc1ccccc1C(O)(c1ccccc1)c1ccccc1OC	-10	-	-	-	-
CCCN(CCC)CCNC(=O)c1cc2c(-c3ccccc3F)nn(C)c2s1	0	0	0	0	0
Cc1cccc(NC(=S)N/N=C/C(C)c2ccccc2)c1C (stereo not drawn)	0	0	0	4.8	0
Cc1cc(S(=O)(=O)Nc2ccc(C(=O)N3CCN(C(=O)c4ccco4)CC3)cc2)ccc1F	0	0	0	7.5	0
CC(=O)C[C@H](O)CC(=O)[C@@H]1OC(=O)CCCCCCc2ccccc21	0	-	-	-	-
COc1ccc(COC(=O)C2CCN(S(=O)(=O)c3ccc(C)cc3)CC2)cc1	0	0	0	0	0
CCCOC(=O)c1ccc(NC(=O)c2ccccc2OC)cc1	0	-7.5	0	0	0
COc1cc(C2(c3ccc(O)c(OC)c3)C(=O)Nc3c(C)cc(Br)cc32)ccc1O	0	0	9	0	0

Source: PubChem
